# Assay results taken from PMC6218153 (Journal of Alzheimer's Disease Reports, 2018).
# Where no end group is shown, it is not given here.
# Legend:
# [1] = Radiolabel distribution study of 3H-P8 after IV or IN delivery; format: in vivo; conditions: rat
# In short: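 Adult male SD rats (n = 6/route) were anaesthetised with ketamine/xylazine/acepromazine. They received 0.5 mg test compound plus 60 μCi tritiated label in 60 μL over 18 min, either by IV infusion or by IN drops to alternating nares every 2 min while supine. Blood was drawn 10 and 20 min after dosing ended. At 30 min: cardiac puncture, saline perfusion, then tissue scintillation counting. Concentrations were derived from DPM, tissue weight and specific activity; values beyond 2 SD were excluded as outliers.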
# [2] = Metabolic stability in human brain homogenate; format: in vitro ADME
# In short: (§1)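 Test compound (100 μM stock in methanol) added to 1 μM final in plasma or brain homogenate (1:3 brain:PBS, w/v) and incubated at room temperature. Sampled at 15 and 30 min and 1, 2 and 4 h; time-zero samples pre-quenched with methanol. Proteins were methanol-precipitated; supernatant evaporated, reconstituted in 0.1% formic acid and analysed by LC/MS/MS. Duplicates per time point; results expressed as % of time 0.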
# [3] = Metabolic stability in human plasma; format: in vitro ADME
# In short: as §1
# [4] = Metabolic stability in mouse plasma; format: in vitro ADME
# In short: as §1
# [5] = Metabolic stability in mouse brain homogenate; format: in vitro ADME
# In short: as §1
sequence,measurement,setting,value
"DEEEDEEL [P8, DEEEDEEL]","improvement of brain targeting, IN compared to IV delivery",[1],approximately 4 fold
same,half-life,"[2]; human brain homogenate, 1μM P8, room temperature",2 h
same,"remaining at 2 h, 1 μM","[2]; human, brain homogenate",51.4%
same,half-life,[3],> 2 h
same,"remaining at 2 h, 1 μM",[3],63.1%
same,half-life,[4],> 4 h
same,"remaining at 2 h, 1 μM",[4],100%
same,"remaining at 2 h, 1 μM",[5],49.2%
